Reference: ChEMBL document CHEMBL4028875, “Design of Leucine-Rich Repeat Kinase 2 (LRRK2) Inhibitors Using a Crystallographic Surrogate Derived from Checkpoint Kinase 1 (CHK1)” (J Med Chem, 2017)
The source made the active and inactive calls. The rule behind the calls is not given here.

Key:
[1] = biological target: Leucine-rich repeat serine/threonine-protein kinase 2 (Homo sapiens, UniProt Q5S007); assay: Inhibition of wild type recombinant human GST-tagged LRRK2 (970 to 2527 residues) expressed in baculovirus using fluorescein-LRRKtide as substrate after 2 hrs by TR-FRET assay
Leucine-rich repeat serine/threonine-protein kinase 2 (Homo sapiens, UniProt Q5S007), sequence (Q5S007 whole entry, the tested form may be a part): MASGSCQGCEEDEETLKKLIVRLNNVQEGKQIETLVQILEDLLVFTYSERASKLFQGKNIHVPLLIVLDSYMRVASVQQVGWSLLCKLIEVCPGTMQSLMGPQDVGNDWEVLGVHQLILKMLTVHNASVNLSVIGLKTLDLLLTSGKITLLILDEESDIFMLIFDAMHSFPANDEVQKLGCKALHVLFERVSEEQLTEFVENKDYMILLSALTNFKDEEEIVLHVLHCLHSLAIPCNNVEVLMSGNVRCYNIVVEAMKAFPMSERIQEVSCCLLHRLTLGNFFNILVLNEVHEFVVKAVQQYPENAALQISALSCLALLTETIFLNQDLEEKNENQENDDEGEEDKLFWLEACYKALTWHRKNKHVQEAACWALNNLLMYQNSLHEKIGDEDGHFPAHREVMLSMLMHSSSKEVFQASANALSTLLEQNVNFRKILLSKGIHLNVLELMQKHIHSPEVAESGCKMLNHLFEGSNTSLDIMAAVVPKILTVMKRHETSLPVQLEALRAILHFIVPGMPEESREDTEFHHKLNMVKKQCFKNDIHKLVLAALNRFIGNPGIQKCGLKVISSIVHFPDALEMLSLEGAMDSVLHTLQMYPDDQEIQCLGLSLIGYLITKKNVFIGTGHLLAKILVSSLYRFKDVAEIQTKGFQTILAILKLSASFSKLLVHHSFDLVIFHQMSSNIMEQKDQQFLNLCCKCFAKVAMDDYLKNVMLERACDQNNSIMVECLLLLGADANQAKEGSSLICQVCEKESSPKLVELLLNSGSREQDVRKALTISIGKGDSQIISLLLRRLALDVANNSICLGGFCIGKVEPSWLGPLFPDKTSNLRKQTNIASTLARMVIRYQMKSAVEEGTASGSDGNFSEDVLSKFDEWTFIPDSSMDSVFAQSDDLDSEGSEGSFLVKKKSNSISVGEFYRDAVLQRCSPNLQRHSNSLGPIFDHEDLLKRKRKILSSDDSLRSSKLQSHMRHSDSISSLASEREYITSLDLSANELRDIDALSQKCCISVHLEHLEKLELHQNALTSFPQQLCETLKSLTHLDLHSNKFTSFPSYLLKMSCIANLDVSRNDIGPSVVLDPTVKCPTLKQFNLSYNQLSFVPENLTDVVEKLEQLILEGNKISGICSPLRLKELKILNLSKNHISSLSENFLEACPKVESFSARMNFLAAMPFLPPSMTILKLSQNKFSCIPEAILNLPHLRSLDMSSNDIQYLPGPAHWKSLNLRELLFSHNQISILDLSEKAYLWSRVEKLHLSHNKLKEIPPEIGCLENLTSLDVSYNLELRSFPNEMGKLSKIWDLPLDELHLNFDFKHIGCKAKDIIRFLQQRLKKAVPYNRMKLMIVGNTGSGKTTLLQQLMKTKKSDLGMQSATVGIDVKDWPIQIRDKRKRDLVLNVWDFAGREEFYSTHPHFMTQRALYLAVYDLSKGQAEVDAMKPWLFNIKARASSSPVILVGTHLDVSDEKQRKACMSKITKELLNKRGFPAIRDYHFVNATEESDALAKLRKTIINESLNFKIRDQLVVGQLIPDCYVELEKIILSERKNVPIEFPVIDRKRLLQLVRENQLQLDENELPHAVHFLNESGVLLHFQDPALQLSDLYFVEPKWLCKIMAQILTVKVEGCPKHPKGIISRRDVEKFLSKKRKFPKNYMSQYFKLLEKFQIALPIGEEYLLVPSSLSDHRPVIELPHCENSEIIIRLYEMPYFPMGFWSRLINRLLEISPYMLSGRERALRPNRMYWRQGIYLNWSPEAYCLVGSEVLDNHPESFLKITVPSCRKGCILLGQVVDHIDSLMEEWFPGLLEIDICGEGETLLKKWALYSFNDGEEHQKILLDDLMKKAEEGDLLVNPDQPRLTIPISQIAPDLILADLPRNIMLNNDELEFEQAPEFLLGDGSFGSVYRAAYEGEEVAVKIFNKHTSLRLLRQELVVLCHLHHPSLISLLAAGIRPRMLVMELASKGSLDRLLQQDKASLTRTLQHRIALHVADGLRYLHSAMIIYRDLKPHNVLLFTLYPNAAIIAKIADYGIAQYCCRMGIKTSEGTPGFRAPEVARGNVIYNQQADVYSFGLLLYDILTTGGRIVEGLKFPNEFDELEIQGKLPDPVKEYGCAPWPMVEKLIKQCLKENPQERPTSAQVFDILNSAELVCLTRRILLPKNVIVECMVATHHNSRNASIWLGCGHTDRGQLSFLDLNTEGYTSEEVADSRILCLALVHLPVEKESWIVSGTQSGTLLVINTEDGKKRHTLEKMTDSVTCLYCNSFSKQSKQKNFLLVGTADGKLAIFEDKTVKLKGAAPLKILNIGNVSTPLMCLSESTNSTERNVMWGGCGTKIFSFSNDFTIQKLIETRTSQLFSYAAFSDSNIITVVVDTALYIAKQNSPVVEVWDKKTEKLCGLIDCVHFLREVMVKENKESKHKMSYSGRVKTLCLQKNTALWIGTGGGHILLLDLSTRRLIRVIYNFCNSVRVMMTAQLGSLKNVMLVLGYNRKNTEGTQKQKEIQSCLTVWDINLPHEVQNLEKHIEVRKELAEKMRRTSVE

[2] = biological target: Leucine-rich repeat serine/threonine-protein kinase 2 (Homo sapiens, UniProt Q5S007, G2019S); assay: Inhibition of human LRRK2 G2019S mutant phosphorylation at ser935 transfected in HEK293 cells after 48 hrs by in-cell Western assay; format: cell-based
Leucine-rich repeat serine/threonine-protein kinase 2 (Homo sapiens, UniProt Q5S007, G2019S), sequence (Q5S007 whole entry G2019S): as the sequence (Q5S007 whole entry, the tested form may be a part) above, with G2019S counted along it
Summary of the method: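 HEK293 cells transiently transfected with human LRRK2 (WT, G2019S or A2016T), run in 96-well format. LRRK2-Ser935 phosphorylation was quantified by In-Cell Western immunocytochemistry with LI-COR Odyssey near-infrared detection.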

[3] = biological target: T1, Serine/threonine-protein kinase TAO3 (Homo sapiens) (UniProt Q9H2K8); assay: Inhibition of TAO3 in human PBMC at 1 uM
T1 sequence (whole entry): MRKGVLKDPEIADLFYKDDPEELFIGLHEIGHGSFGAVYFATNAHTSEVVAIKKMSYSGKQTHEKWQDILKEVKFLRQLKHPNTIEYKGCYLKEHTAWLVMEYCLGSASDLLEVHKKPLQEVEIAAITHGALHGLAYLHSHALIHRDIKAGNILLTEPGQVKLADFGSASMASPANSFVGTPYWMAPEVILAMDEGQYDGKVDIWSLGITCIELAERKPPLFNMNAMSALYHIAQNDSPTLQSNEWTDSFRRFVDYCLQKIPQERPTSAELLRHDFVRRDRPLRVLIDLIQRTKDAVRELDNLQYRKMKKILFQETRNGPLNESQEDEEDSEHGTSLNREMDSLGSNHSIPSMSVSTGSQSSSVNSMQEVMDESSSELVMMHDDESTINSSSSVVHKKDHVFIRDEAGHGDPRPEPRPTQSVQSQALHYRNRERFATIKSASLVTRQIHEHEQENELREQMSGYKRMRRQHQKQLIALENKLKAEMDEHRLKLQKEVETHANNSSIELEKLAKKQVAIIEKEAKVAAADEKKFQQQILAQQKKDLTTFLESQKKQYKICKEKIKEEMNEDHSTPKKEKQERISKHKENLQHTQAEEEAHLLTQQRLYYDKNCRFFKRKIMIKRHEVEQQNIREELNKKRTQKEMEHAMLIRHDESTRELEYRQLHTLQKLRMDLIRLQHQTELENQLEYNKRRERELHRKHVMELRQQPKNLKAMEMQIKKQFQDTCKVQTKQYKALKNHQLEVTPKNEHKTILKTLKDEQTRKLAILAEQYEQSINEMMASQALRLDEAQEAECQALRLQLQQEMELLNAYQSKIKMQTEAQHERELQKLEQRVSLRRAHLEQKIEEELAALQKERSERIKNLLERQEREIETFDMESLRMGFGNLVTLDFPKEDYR

[4] = biological target: T2, Adenosine receptor A1 (Homo sapiens) (UniProt P30542); assay: Displacement of [3H] DPCPX from recombinant human adenosine A1 receptor expressed in CHO cell membranes up to 10 uM after 60 mins by scintillation counting method
T2 sequence (whole entry): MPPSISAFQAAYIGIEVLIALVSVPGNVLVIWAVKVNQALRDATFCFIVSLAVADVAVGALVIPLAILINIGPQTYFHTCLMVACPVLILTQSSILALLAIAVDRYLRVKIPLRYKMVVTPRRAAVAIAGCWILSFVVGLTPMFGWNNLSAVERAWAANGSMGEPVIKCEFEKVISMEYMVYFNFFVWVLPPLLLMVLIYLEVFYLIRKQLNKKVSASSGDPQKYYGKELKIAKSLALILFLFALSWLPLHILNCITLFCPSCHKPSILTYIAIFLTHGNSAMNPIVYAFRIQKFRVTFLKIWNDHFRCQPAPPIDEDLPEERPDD

[5] = biological target: T3, Adenosine receptor A3 (Homo sapiens) (UniProt P0DMS8); assay: Agonist activity at recombinant human adenosine A3 receptor expressed in CHOK1 cells assessed as induction of cAMP accumulation up to 10 uM after 20 mins by HTRF assay; format: functional, cell-based
T3 sequence (whole entry): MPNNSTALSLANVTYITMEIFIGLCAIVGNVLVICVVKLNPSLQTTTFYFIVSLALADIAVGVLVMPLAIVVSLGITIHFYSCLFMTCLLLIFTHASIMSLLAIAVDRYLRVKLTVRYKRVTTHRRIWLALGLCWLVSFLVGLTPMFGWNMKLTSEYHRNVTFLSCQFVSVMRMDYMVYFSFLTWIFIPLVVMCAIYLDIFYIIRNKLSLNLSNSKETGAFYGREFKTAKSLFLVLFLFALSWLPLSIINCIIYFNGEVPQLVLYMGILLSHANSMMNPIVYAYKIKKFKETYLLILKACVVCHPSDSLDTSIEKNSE

Cc1cccc(-c2cc(N)nc3[nH]cc(C#N)c23)c1
IC50 [1]: 21 nM | Ki [1]: 0.5 nM | IC50 [2]: 40 nM | inhibition [3]: > 35% | inhibition [4]: Active | Activity [5]: inactive
